PKD1 kinase inh: PKD1 (human) kinase inhibition; Q15139; PKD1 kinase fluorescence polarization assay; inhibition, % (no concentration beside the values); hit rate 0.056% among 200,000; AID 797; in the data active means inhibition above about 50%
Rad51 HR inh: blocks human Rad51 in homologous recombination | hit rate 0.085% among 200,000 | AID 1385 | inhibition, % at 10 µM | Q06609 | hRad51 DNA strand exchange, fluorescence dequenching;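 active means inhibition above 40% at the single screening dose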;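 further: 0% = DMSO control wells and 100% = blanks with heterologous ssDNA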
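material = hRad51 filaments on single-stranded DNA | timing = filaments 15 min 37 °C, then compound 30 min | signal = FRET fluorescence dequenching, excitation 485 nm, emission 520 nm | benchmarks = control wells and blank wells on each plate | evaluation = percent inhibition relative to plate controls and blanks | compound = 10 µM final, single point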
ROMK primary: modulates human ROMK potassium channel activity; P48048; Tet-inducible ROMK, thallium flux fluorescence; actives lie on both sides; B-score at 10 µM; hit rate 2% among 130,000; AID 1918;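 active means signal ratio slope over the read window, or its plate-corrected B-score, at least 3 SD from the plate mean, either direction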;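 further: B-score of the F/F0 ratio slope over 7 to 12 s after thallium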
Cl transport mod: modulates chloride dependent transport by human KCC2; hit rate 2.2% among 190,000; Q9H2X9; KCC2 cells, thallium flux FluoZin-2 fluorescence; B-score of Tl+ flux slope (higher = more flux/activation; lower = inhibition) at 10 µM;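 active means thallium flux slope and its plate-corrected score both differing from the plate sample mean at a set confidence after two filtering rounds, in either direction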;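 further: slope of fluorescence scaled to starting intensity during 10 to 20 s after thallium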
KCC2 secondary: KCC2 (human) modulation, secondary assay; HEK293-KCC2, thallium flux, FluoZin2 fluorescence; hits give high values; shares compounds with Cl transport mod; normalised thallium flux (F/F0 slope) at 10 µM; hit rate 15% among 3,700; AID 1713;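 active means thallium flux slope above the same plate's solvent-only control mean plus 3 SD; inconclusive means the two replicate wells disagree; inactive means no significant difference from solvent-only control wells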
KCC2 bumet counter: thallium flux despite bumetanide block in KCC2 cells, secondary assay 3; shares compounds with Cl transport mod; HEK293-KCC2 + bumetanide/ouabain, thallium flux FluoZin2; hits give high values; normalized thallium flux at 10 µM; hit rate 49% among 3,700; AID 1714;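 active means thallium entry rate above the same plate's blocked-transporter control wells by more than 3 SD; inconclusive means the two repeat wells disagree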;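 further: raw slope of fluorescence over initial fluorescence between 10 and 20 s after thallium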
KCC2 secondary2: confirmation of human KCC2 transport modulators; shares compounds with Cl transport mod; HEK293-KCC2, thallium flux FluoZin2 fluorescence; actives lie on both sides; F/F0 rise rate, 10–20 s post-thallium; normalized thallium flux at 10 µM; hit rate 23% among 3,700;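 active means thallium flux slope more than 3 SD above or below the plate's solvent-only control mean, mostly below; inconclusive means the two repeat wells disagreed; inactive means no significant shift from solvent-only controls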;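 further: raw slope with 0.1% DMSO as baseline and bumetanide as block control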
HEK counter1: counter-screen for KCC2 modulators: effect in parental HEK293 cells; AID 1716; thallium flux FluoZin2, ouabain; baseline-ratio fluorescence slope, 10–20 s after thallium; hit rate 46% among 3,700; shares compounds with Cl transport mod; thallium flux rate (normalised fluorescence) at 10 µM;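 active means thallium flux rate significantly above the same plate's solvent-only control wells, beyond their mean plus 3 SD; inconclusive means the two replicate wells gave conflicting results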
KCC2 ouabain: confirmation of human KCC2 modulators with ouabain. shares compounds with Cl transport mod. HEK293-KCC2, thallium flux FluoZin2 fluorescence; bidirectional: low = inhibitor, high = activator. raw Tl+ flux slope (below DMSO = inhibition, above = activation) at 10 µM. hit rate 48% among 3,700. AID 1717;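 active means thallium flux slope beyond 3 SD from same-plate DMSO control mean in most replicates, usually higher, sometimes lower; inconclusive means repeat tests gave conflicting results; inactive means no significant difference from controls in most replicates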;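 further: slope of initial-normalized fluorescence between seconds 10 and 20 after thallium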
HEK counter2: acts in parental HEK cells, second KCC2 counter-screen; shares compounds with Cl transport mod; HEK293 parental, thallium flux FluoZin-2 fluorescence slope; thallium flux slope at 10 µM; hit rate 33% among 3,700; AID 1718;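 active means thallium flux slope above the same plate's solvent-control mean plus 3 SD in both duplicate wells; inconclusive means duplicate wells that disagreed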;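 further: run without ouabain in cells lacking the KCC2 cotransporter; slope of fluorescence scaled to its starting value between 10 and 20 s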
An asterisk follows results filed as active; ? = inconclusive; / = no result given. Most compounds without a hit are left out; they make up all but 3% or so of the library.

SMILES	PKD1 kinase inh	Rad51 HR inh	ROMK primary	Cl transport mod	KCC2 secondary	KCC2 bumet counter	KCC2 secondary2	HEK counter1	KCC2 ouabain	HEK counter2
O=C(Nc1nc(-c2ccccc2)cs1)c1cccs1	7	-5	/	-1.2	?	0.0094*	0.031	0.0073	?	0.0099
O=c1/c(=C/c2ccc(O)c([N+](=O)[O-])c2)sc2nc3ccccc3n12	5	3	1	-3.7*	0.0058	0.0049	0.031	0.0078	0.017	0.01
CCN(Cc1cc2ccccc2[nH]c1=O)C(=O)c1cccc([N+](=O)[O-])c1	/	/	/	0.32	/	/	/	/	/	/
Cc1ccc(Oc2ncccc2C(=O)NCC(=O)O)cc1	/	11	/	/	/	/	/	/	/	/
Cc1ccc(S(=O)(=O)N(CCC(=O)O)Cc2ccc(Cl)cc2)cc1	-1	7	-0.28	/	0.0059	0.0067*	0.022*	0.0072	0.013*	0.011
CS(=O)(=O)N(CCc1ccccc1)CC(=O)N1CCCCC1	-1	-1	/	-0.2	/	/	/	/	/	/
Cc1ccc(C(=O)NC(=S)Nc2c(C)ccc3nsnc23)cc1	-11	18	-0.43	8.7*	0.011	0.057*	0.037	0.023*	0.045*	0.013*
C=CCN1C(c2ccccc2)=CS/C1=C(\C#N)c1nnc2n1CCCCC2	-2	10	/	-4.4	/	/	/	/	/	/
O=C(CSc1nnc(-c2ccc(F)cc2)o1)N1CCN(C(=O)c2ccco2)CC1	-5	1	/	-4.4*	0.0079	0.0066	0.03*	0.0045	0.018*	0.012
O=[N+]([O-])c1c(NCCCO)cc(Sc2nc3ccccc3s2)c2nonc12	-5	/	/	3.2*	0.0064	0.019*	0.033	0.013*	?	0.016*
COc1ccc(Cl)cc1N(CC(=O)Nc1ccc2c(c1)OCO2)S(C)(=O)=O	2	1	-1.2	0.0066	/	/	/	/	/	/
CC(C)c1ccc(NC(=S)NNC(=O)c2cccs2)cc1	-3	-9	-0.38	25*	?	0.038*	0.027	0.018*	?	?
COc1ccc2nc(-n3c(O)c(C4=c5ccccc5=NC4=O)[nH]c3=S)sc2c1	3	-5	/	0.01	/	/	/	/	/	/
COCCn1cnc2c1c(=O)n(CC(=O)OCC(=O)NCC(F)(F)F)c(=O)n2Cc1ccccc1	4	-7	/	-0.1	/	/	/	/	/	/
C=CCC(=O)N1CCCC(CNC(=O)c2ccc(-c3ccccc3)cc2)C1 (stereo not drawn)	-8	0	-0.0094	-5.5*	0.0081	0.0063	0.031	0.0076	0.014*	0.011
Cc1ccc(S(=O)(=O)NC(=S)NC2CCCCC2)cc1	2	12	0.03	13*	0.016*	0.032*	0.037	?	0.034*	0.013
COc1ccc(Cl)cc1C(=O)NNC(=S)NC(=O)c1cc(-c2ccccc2)nc2ccccc12	-8	/	/	4.8*	0.006	0.0087*	0.034	0.012*	0.022	0.012
COc1ccc(CCC(=O)N2CCCSC2=Nc2ccc(C(C)=O)cc2)cc1	-4	1	/	-0.79	/	/	/	/	/	/
Clc1c(Cl)c(Cl)c2n[nH]nc2c1Cl	/	0	/	-6.7*	?	0.0051	?	0.0034*	0.013*	0.0074*
Cc1nonc1C1CCCN1C(=O)c1cc(COc2ccc(F)cc2Cl)on1 (stereo not drawn)	-3	-2	-0.54	/	0.016	0.004	0.024*	?	0.013	0.0099
C=CCNC(=O)c1c2c(nc3ccccc13)-c1ccccc1CC2	8	11	/	-0.66	/	/	/	/	/	/

Bioassay records: PubChem BioAssay, several laboratories
